High-throughput results (PubChem)
The list is not random: actives were taken first. Their share in the collection is about 2.5%.
PG9 Ab binder – binds the HIV-1 gp120 antibody PG9. TR-FRET gp120-PG9 antibody binding. inhibition, % at 6.7 µM. 360,000 tested, 0.43% active; in the data active means inhibition above about 8.5%
Rev-erbA mod – modulates human Rev-erb alpha binding to DNA. Rev-erbα–FITC-DNA binding, fluorescence polarization, 90 min. activity, % at 10 µM. 370,000 tested, 0.79% active. AID 1259318. P20393;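 active means activity above about 14%, limit read from the data; passing the limit was not always enough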
MC4R antagonist – blocks human MC4R cAMP signaling; P32245; MC4R-expressing cells, MTII-stimulated cAMP, LANCE TR-FRET; inhibition, % at 6.5 µM; 360,000 tested, 0.48% active;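 active means inhibition above its plate's cutoff, the mean of tested wells on that plate plus 3 SD, cut at about 29% in these data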
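System – human MC4R-expressing U2OS cells · Also added – Melanotan II · Dosing – one concentration, 6.5 µM nominal · Timing – 30-min compound, 1-h challenge, 1-h detection, room temperature · Measured by – Eu-cAMP/anti-cAMP TR-FRET, emission 671 nm · Replicates – singlicate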
MC4R barr agon – human MC4R agonism via beta-arrestin. U2OS MC4R beta-arrestin complementation, luminescence; percent of melanotan II response, DMSO zero. activation, % at 8.9 µM. 360,000 tested, 0.98% active. AID 540308;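 active means activation above a per-plate cutoff, the mean activation of sample wells on that plate plus 3 SD, cut at about 8% in these data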
NTR1 ag – NTR1 (human) agonism | P30989 | NTR1-U2OS beta-arrestin-GFP spot imaging, agonist mode | activation, % at 20 µM | 330,000 tested, 0.17% active | AID 493036;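 active means activation at or above 40% of the spot to cytoplasm intensity ratio, with at least 20 cells analyzed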
Target sequence (P30989 whole entry, looked up): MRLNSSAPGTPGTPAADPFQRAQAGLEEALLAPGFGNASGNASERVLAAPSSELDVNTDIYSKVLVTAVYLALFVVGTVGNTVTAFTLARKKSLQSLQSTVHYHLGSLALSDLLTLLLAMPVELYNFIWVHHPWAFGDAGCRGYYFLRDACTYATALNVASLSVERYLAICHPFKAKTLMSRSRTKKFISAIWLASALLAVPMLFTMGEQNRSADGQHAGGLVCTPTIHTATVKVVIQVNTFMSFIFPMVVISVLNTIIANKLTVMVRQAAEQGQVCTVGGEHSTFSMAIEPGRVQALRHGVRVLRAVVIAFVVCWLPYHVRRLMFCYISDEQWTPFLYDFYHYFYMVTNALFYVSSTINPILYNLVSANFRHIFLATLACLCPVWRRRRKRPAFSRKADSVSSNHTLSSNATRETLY
MC4R barr ag – human MC4R beta-arrestin agonism confirmation; shares compounds with MC4R barr agon; U2OS MC4R beta-arrestin recruitment, luminescence; scaled DMSO 0%, Melanotan II 100%; activation, % at 8.9 µM; 2,400 tested, 31% active; AID 602192;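 active means mean activation across replicates above the hit cutoff set in the earlier primary screen, cut at about 8% in these data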
MOR-DOR barr ag – activates mu-delta opioid heterodimer, MC4R agonist counter-screen; shares compounds with MC4R barr agon; U2OS PathHunter beta-arrestin, beta-gal luminescence; percent of deltorphin B response, DMSO zero; activation, % at 9.2 µM; 2,400 tested, 5.8% active;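 active means mean activation across replicates exceeds the hit threshold derived in the earlier primary screen, cut at about 18% in these data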
Large screens that a line does not name were inactive (follow-up assays come after a bar, where shown).

CCc1ccc(C(O)c2ncc(-c3ccc4ccccc4c3)[nH]2)cc1 (stereo unspecified)	MC4R barr agon 17 (no result: NTR1 ag) | MC4R barr ag inactive | MOR-DOR barr ag inactive
c1ccc(-c2nnc(-c3c[nH]c4ccccc34)nc2-c2ccccc2)cc1	MC4R barr agon 15 | MC4R barr ag inactive | MOR-DOR barr ag inactive
COc1ccc(C[C@H]2CN3C(=NC[C@H]3Cc3ccccc3)N2CCNC(=O)c2ccc(C)c(Br)c2)cc1	MC4R barr agon 16 (no result: PG9 Ab binder, Rev-erbA mod) | MC4R barr ag 22 | MOR-DOR barr ag 27
C[C@H](C[C@H](O)[C@H]1OC1(C)C)C1=C2C[C@H](O)C3[C@@]4(C)CCC(=O)C(C)(C)C4CC[C@]3(C)[C@@]2(C)CC1 (stereo partly specified)	none
COc1ccc(-n2cccc2/C=C2/NC(=O)N(c3cccc(Cl)c3)C2=O)cc1	MC4R barr agon 14 | MC4R barr ag inactive | MOR-DOR barr ag inactive
COc1cc(COc2ccc(-c3nnco3)cc2)ccc1OC(F)F	MC4R barr agon 12 | MC4R barr ag inactive | MOR-DOR barr ag inactive
Cc1cc(OCC(=O)Nc2ccncc2)ccc1Cl	none
O=C(C(=O)N1CCC(CNS(=O)(=O)c2cccc(C(F)(F)F)c2)CC1)c1cc2ccccc2o1	none (no result: MC4R antagonist, MC4R barr agon, NTR1 ag)
COc1cccc(/C=N/NC(=O)C(=O)Nc2ccccc2OC(F)(F)C(F)F)c1	MC4R barr agon 16 | MC4R barr ag inactive | MOR-DOR barr ag inactive
Cc1cc(=O)oc2cc(NC(=O)c3cccc(S(C)(=O)=O)c3)ccc12	none
Cc1ccc(C(C)C)c(OCCCNCc2cccnc2)c1	none
Cc1cc(-c2ccc(S(=O)(=O)N(C)Cc3ccccc3)cc2)on1	MC4R barr agon 25 | MC4R barr ag inactive | MOR-DOR barr ag inactive
CC(C)C[C@H](N)c1nnc(SCC(=O)Nc2ccc(Br)cc2)o1	none
CCCCN(C)C(=O)c1ccc(Nc2nc(C(N)Cc3ccc(C(F)(F)F)cc3)cs2)nc1 (stereo unspecified)	MC4R barr agon 30 (no result: NTR1 ag) | MC4R barr ag 23 | MOR-DOR barr ag 35
COc1ccc(Cl)cc1NC(=O)c1c(-c2ccccc2)noc1C	MC4R barr agon 27 | MC4R barr ag inactive | MOR-DOR barr ag inactive
Cc1occc1-c1nnc(SCC(=O)Nc2nc(-c3ccccc3)cs2)o1	MC4R barr agon 24 | MC4R barr ag inactive | MOR-DOR barr ag inactive
Cc1nn(-c2ccccc2)c(N2CCCC2)c1/C=N/NC(=O)c1cc2ccccc2cc1O	none
CCOc1ccc(N2C(=O)CN(C)C2=S)cc1	none
CN(C)CCCN(C(=O)c1ccc2c(c1)CCCC2)c1nc2ccc(F)cc2s1	none
Cc1nc(C)c(-c2ccc(SCC(=O)Nc3ccc(C)c(Cl)c3)nn2)s1	MC4R barr agon 10 | MC4R barr ag inactive | MOR-DOR barr ag inactive
Cc1cc(C)c(S(=O)(=O)Nc2ccc3c4c(cccc24)CC3)c(C)c1	none
Cn1c(=O)c2cc(NC(=O)CCc3cccc(Cl)c3)ccc2n1Cc1cccc(C(F)(F)F)c1	MC4R barr agon 14 (no result: NTR1 ag) | MC4R barr ag inactive | MOR-DOR barr ag inactive
COc1cccc(-c2ccc(-c3noc(-c4cccs4)n3)c(OC)n2)c1	none
Cc1cc(NC(=O)CCN2C(=O)/C(=C/c3ccccc3Cl)SC2=S)no1	MC4R barr agon 16 | MC4R barr ag inactive | MOR-DOR barr ag inactive
COc1ccc(NC(=O)CN(C)C(=O)CCc2ccccc2)cc1	none
CCC(=O)NC(=S)Nc1ccc(NC(=O)COc2ccc(Cl)c(C)c2)cc1	MC4R barr agon 19 | MC4R barr ag inactive | MOR-DOR barr ag inactive
Cc1ccc(-c2nc(C3CCCN(S(=O)(=O)c4ccccc4)C3)no2)cc1 (stereo unspecified)	none (no result: PG9 Ab binder, MC4R antagonist, MC4R barr agon, NTR1 ag)
CS(=O)(=O)N(Cc1ccc(Cl)cc1)c1ccc(C(=O)NCCC2=CCCCC2)cc1	MC4R barr agon 13 | MC4R barr ag inactive | MOR-DOR barr ag inactive
CC[C@H](NC(=O)[C@@H](Cc1ccccc1)NC(=O)[C@H]1O[C@@H](n2cnc3c(=O)[nH]c(N)nc32)[C@H](O)[C@@H]1O)c1ccccc1	none (no result: MC4R antagonist, MC4R barr agon, NTR1 ag)
O=C1/C(=C\c2ccco2)SC(=S)N1C1CCCCC1	none (no result: PG9 Ab binder, Rev-erbA mod, MC4R antagonist, MC4R barr agon)
C[C@@H]1COc2cc(NCCO)ccc2S(=O)(=O)N1	none (no result: MC4R antagonist, MC4R barr agon, NTR1 ag)
